# Bioassay records from PubChem.
# Ecoli WT expand – growth inhibitors of wild-type E. coli, primary screen, strain BW25113, expanded library, OD600; growth inhibition, % at 100 µM; hit rate 0.15% among 98,000; OD600 absorbance;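 active = growth inhibition above about 50% at one test dose, limit read from the data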;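 also: growth measured after 20 h incubation at 37 °C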
# H69AR growth 86K – proliferation blockers of H69AR lung cancer cells, primary screen, cell-based, human, 86K library. H69AR lung tumor viability, ATP luminescence, 72 h; hits give low values. viability, % at 10 µM. hit rate 6% among 85,000;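 active = viability at or below 40%; inactive = viability above 40%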;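 also: multidrug resistant small cell line overexpressing MRP-1 efflux transporter; 100% = mean luminescence of untreated control wells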
# Lung fibro prol – antiproliferative effect on LL 47 fibroblasts – human, LL 47 cells, CellTiter-Glo luminescence, primary screen. viability, % at 10 µM. LL 47 human lung fibroblast viability, ATP luminescence; hits give low values. hit rate 1.1% among 85,000;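 active = viability at or below 50% in the single dose screen; inactive = viability above 50%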;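 also: compound exposure lasted 72 h before the ATP readout; 100% = median luminescence of untreated cell-only wells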
#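 Material: human lung fibroblast line LL 47, low passage; Evaluation: viability percentage against median untreated-cell control; Buffer or medium: 15% FBS in IMEM; Incubation: 72 h compound exposure at 37 °C after overnight plating; Dosing: 0.1% DMSO in all compound wells; Measured by: CellTiter-Glo luminescence.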
# tolC growth inh – growth inhibitors of E. coli tolC mutant, primary screen, strain BW25113 ΔtolC::kan, 384-well | OD615 | growth inhibition, % at 10 µM (by protocol) | hit rate 2.2% among 65,000;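 active = growth inhibition at or above a cutoff equal to the mean over every tested compound plus 3 SD, cut at about 60% in these data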;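 also: growth measured after 20 h incubation at 37 °C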
#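 Material: E. coli BW25113 ΔtolC::kan, tolC deletion mutant strain. Measure: percent growth inhibition. Schedule: 37 °C, 20 h exposure. Doses: single-point testing at 10 µM. Signal: A615 absorbance measurement. Buffer or medium: kanamycin-containing LB broth (50 µg/mL).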
# HUVEC prolif 384 – inhibitors of HUVEC proliferation, primary screen, cell-based, 384-well; hit rate 1.1% among 86,000; CellTiter-Glo luminescence, 72 h; hits give low values; viability, % at 10 µM (by protocol);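 active = viability at or below 30%; inactive = viability above 30%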;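 also: 100% = median luminescence of DMSO-only cell control wells on each plate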
# Jurkat tox 60K – cytotoxicity toward Jurkat T cells, primary screen, cytotoxicity control, cell-based, Jurkat E6.1, 60K MLSMR library; Jurkat E6.1 viability, ATP luminescence, 48 h; inhibition, % at 4 µM; hit rate 1.2% among 56,000; AID 463, 2006;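 active = inhibition above the mean inhibition of all tested compounds plus 3 SD, cut at about 28% in these data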
# The depositor's hits bear a star; / = no result shown. A selection: hits, their analogues and other compounds. The true share with any hit is near 6.4%.
SMILES,Ecoli WT expand,H69AR growth 86K,Lung fibro prol,tolC growth inh,HUVEC prolif 384,Jurkat tox 60K
NS(=O)(=O)c1ccc(S(=O)(=O)N2CCCC2)cc1,4.0,102.0,104.3,/,106.2,/
COc1cc2c(cc1OC)C(C(=O)N1CCN(c3ccccc3)CC1)C(c1cccs1)N(C)C2=O (configuration not stated),1.0,87.4,90.1,/,91.0,/
O=S(=O)(c1ccc(Cl)cc1)c1snnc1-c1ccccc1,2.0,1.9*,6.5*,/,7.5*,/
Cc1ccc(NCN2C(=O)C3C4C=CC(C4)C3C2=O)cc1 (configuration not stated),7.0,94.4,100.2,-16.4,93.6,-3.2
O=c1c2c3nc4ccccc4nc3n(-c3ccc4c(c3)OCCO4)c2ncn1C1CCCC1,/,20.6*,13.2*,0.6,36.6,-3.5
O=C(Nc1ccc2nccnc2c1)c1cnccn1,0.0,96.5,108.7,-12.3,99.7,/
COc1ccc2c(c1)CCc1c(C(=O)N3CC4(C)CC3CC(C)(C)C4)noc1-2 (configuration not stated),-16.0,35.4*,96.0,58.9,85.9,1.5
Cc1noc(C)c1S(=O)(=O)N1CCC(C(=O)N2CCN(c3ccccc3Cl)CC2)CC1,-2.0,8.4*,102.4,0.7,98.2,/
COc1ccc(CC(=O)Nc2nccs2)cc1OC,/,/,/,-5.0,/,/
Cc1c(Cl)cccc1-c1ccc(/C=N/n2cnnc2)o1,-10.0,89.9,92.0,/,26.6*,/
Cc1ccc(C2C3=C(CC(C)(C)CC3=O)N(CCN3CCOCC3)C3=C2C(=O)CC(C)(C)C3)cc1,6.0,86.8,106.4,1.4,96.6,2.1
O=C(N/N=C/c1cccc(Oc2ccc([N+](=O)[O-])cc2[N+](=O)[O-])c1)c1cncc(Br)c1,-8.0,48.9,77.6,/,91.5,/
CCn1c(SCC(=O)Nc2nccs2)nnc1-c1cc2cccc(OC)c2o1,-12.0,96.2,106.1,-18.5,109.4,-1.3
COc1ccc(-c2c(C)oc3c(CN4CCN(CCO)CC4)c(O)ccc3c2=O)cc1OC,0.0,100.0,100.2,-16.2,100.2,-3.1
CCN(CC)c1nc(C)nc2c1cnn2CCc1ccccc1,11.0,/,/,/,/,/
c1ccc(C2=Nn3c(nnc3-c3cc(-c4ccccc4)n[nH]3)SC2)cc1,-5.0,39.6*,63.5,9.4,89.8,7.3
CC(C)CSc1nc2c(=O)[nH][nH]c(=O)c2n1Cc1ccccc1,/,88.0,96.7,/,101.0,/
CC12CCC(C(=O)N(c3ccccn3)c3ccccn3)(OC1=O)C2(C)C (configuration not stated),3.0,86.7,101.4,-23.8,94.1,-1.3
Cc1c(Br)cc(C(=O)NC2CCCCC2)c(C)c1C,26.0,87.9,88.7,/,103.0,/
CCOC(=O)c1nnc(-c2ccc(C)cc2)nc1Sc1cccc(Cl)c1,-20.0,33.2*,80.6,/,52.9,/
CCCc1sc(N/N=C/c2ccccn2)nc1-c1ccc(F)cc1,/,13.1*,19.3*,/,14.7*,/
CCOc1ccc(N(C(C)=O)c2nc(C)cc(C)c2C#N)cc1,/,81.2,92.3,/,91.0,/
COc1ccc2c(c1OC)C(=O)N1c3ccccc3C(=O)N(c3ccccc3)C21 (configuration not stated),0.0,1.0*,93.4,8.0,67.8,/
O=S(=O)(c1ccc(S(=O)(=O)N2CCCC3(CCCCC3)C2)cc1)N1CCCCC1,2.0,34.6*,84.2,-18.2,79.3,-4.0
O=C1c2ccccc2C(=O)N1CCc1csc(-c2cccc(F)c2)n1,-20.0,/,/,/,/,/
SMILES,Ecoli WT expand,H69AR growth 86K,Lung fibro prol,tolC growth inh,HUVEC prolif 384,Jurkat tox 60K
CC(C)N(Cc1nc(-c2ccc(Cl)cc2)no1)C(=O)c1cccs1,-1.0,104.2,104.2,68.2*,99.2,10.2
CCOC(=O)c1cc(C(=O)OCC)c2cccc(C)n2c1=O,2.0,/,/,/,/,/
CC(=O)n1cc(-c2ccncc2)c2ccccc21,12.0,68.3,86.0,6.4,25.1*,-8.3
COc1ccc(NC(=O)Nc2nnc(N3CCC(C)CC3)s2)cc1OC,/,37.5*,94.1,-7.0,82.6,-11.4
COC(=O)C1=C(CSCc2ccccc2)NC(=O)NC1c1cc(C)ccc1C (configuration not stated),-4.0,64.6,100.6,/,91.3,/
Cc1cccnc1NC(=O)c1c(O)c2ccccc2n(C)c1=O,3.0,5.4*,93.9,21.8,115.4,2.8
CC1(C)Oc2ccc(NC(=O)c3ccco3)cc2O1,8.0,81.0,99.2,/,94.0,/
CCOC(=O)C1=c2s/c(=C\c3cccnc3)c(=O)n2C(N)=C(C(=O)OC)C1c1cccnc1 (configuration not stated),4.0,81.5,96.2,/,99.0,/
